Reference: ChEMBL document CHEMBL3425488, “Novel histone deacetylase inhibitors induce growth arrest, apoptosis, and differentiation in sarcoma cancer stem cells” (J Med Chem, 2015)
Active and inactive are the calls of the source. The calls are words filed in the database; no cut-off is given here.

Columns and labels:
Histone deacetylase 7 = biological target: T1, Histone deacetylase 7 (Homo sapiens, UniProt Q8WUI4); assay: Inhibition of recombinant HDAC7 (unknown origin) by homogeneous fluorescence release assay
T1 sequence (Q8WUI4 whole entry): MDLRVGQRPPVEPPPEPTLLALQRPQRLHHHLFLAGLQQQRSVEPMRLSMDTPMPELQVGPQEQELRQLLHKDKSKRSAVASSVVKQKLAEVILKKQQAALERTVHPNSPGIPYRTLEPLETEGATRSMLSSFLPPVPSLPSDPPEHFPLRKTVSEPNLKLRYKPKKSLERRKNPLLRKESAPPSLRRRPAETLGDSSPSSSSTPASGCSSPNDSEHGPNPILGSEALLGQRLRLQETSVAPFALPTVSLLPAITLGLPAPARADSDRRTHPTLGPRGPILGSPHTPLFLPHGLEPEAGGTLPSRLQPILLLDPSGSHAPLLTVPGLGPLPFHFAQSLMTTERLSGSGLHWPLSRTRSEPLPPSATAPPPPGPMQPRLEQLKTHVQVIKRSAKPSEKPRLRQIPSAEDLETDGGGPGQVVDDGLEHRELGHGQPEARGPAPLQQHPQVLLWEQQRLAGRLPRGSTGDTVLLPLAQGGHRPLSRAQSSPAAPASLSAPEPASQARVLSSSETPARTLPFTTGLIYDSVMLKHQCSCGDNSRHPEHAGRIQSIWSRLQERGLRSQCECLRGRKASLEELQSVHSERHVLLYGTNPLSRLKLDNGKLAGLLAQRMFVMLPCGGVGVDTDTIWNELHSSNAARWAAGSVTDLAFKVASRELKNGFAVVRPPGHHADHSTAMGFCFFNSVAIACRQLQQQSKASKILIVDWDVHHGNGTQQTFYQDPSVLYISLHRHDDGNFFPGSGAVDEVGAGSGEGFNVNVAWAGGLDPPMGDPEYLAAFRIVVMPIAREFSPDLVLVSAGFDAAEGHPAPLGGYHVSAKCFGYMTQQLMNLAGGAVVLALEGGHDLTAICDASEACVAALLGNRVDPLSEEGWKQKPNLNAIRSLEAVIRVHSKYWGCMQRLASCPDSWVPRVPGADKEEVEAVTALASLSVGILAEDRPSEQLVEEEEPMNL
Summary of the method: (§1)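 Isoform enzyme assay run in 10-dose IC50 mode. Compounds were serially diluted 3-fold starting from 50 μM solutions.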

Histone deacetylase 9 = Histone deacetylase 9 (Homo sapiens, UniProt Q9UKV0); assay: Inhibition of recombinant HDAC9 (unknown origin) by homogeneous fluorescence release assay; summary of the method: as §1
Sequence of Histone deacetylase 9 (Q9UKV0 whole entry): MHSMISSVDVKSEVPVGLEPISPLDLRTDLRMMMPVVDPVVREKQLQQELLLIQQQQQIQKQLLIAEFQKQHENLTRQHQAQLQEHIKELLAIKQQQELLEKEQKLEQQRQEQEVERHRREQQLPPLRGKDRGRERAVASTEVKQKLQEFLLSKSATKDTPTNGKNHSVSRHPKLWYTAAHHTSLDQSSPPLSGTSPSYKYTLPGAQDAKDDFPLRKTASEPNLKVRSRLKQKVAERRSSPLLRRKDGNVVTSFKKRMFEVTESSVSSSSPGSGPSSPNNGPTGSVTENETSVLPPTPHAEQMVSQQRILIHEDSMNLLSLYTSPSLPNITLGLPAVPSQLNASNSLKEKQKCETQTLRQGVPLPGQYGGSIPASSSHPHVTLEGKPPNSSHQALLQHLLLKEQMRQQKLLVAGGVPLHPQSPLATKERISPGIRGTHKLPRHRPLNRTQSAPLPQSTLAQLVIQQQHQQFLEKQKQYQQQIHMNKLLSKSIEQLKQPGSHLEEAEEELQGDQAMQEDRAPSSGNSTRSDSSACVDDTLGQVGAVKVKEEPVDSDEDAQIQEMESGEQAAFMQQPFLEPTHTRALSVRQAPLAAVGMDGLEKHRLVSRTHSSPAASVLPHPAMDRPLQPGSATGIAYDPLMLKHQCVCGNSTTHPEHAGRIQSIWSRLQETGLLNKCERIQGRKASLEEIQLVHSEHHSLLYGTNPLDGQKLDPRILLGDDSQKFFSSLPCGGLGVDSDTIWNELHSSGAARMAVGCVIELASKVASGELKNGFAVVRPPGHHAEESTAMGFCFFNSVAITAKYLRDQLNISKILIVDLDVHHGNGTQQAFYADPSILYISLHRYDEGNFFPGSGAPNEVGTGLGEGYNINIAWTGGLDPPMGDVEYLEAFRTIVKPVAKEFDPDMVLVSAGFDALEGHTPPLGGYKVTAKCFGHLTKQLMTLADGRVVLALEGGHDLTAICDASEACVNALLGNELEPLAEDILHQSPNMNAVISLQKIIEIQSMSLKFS

HOS = assay: Cytotoxicity against HOS cells assessed as cell viability after 72 hrs by MTT assay; assay type: functional, cell-based; conditions: Homo sapiens
Summary of the method: (§2)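 Sarcosphere-derived CSC cultures exposed 72 h to concentrations from 100 μM down to 0.1 μM. Viability compared with DMSO-only treated cells. IC50 calculated by linear regression.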

MG-63 [1] = assay: Cytotoxicity against human MG63 cells assessed as cell viability after 72 hrs by MTT assay; assay type: functional, cell-based; summary of the method: as §2
SK-ES1 = assay: Cytotoxicity against human SK-ES-1 cells assessed as cell viability after 72 hrs by MTT assay; assay type: functional, cell-based; summary of the method: as §2
MG-63 [2] = assay: Antiproliferative activity against human MG63 cells after 24 to 72 hrs by […] dye exclusion assay; assay type: functional, cell-based
Summary of the method: (§3)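 Sarcosphere-derived CSCs, dissociated to single cells, plated at 50000/well in complete IMDM for adhesion. After 24 h, exposed to 0.5, 1 and 2 μM. Viable cells counted by dye exclusion at 24, 48 and 72 h. Growth inhibition is expressed relative to DMSO-treated controls. Three experiments in duplicate.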

RD [3] = assay: Antiproliferative activity against human RD cells after 24 to 72 hrs by […] dye exclusion assay; assay type: functional, cell-based; summary of the method: as §3
A204 [4] = assay: Antiproliferative activity against human A204 cells after 24 to 72 hrs by […] dye exclusion assay; assay type: functional, cell-based; summary of the method: as §3
RD [5] = assay: Induction of apoptosis in human RD cells at 1 to 2 uM after 48 hrs by Hoechst 33258 staining-based fluorescence microscopic analysis; assay type: functional, cell-based
Summary of the method: (§4)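 Dissociated sarcospheres seeded on glass coverslips in complete IMDM and exposed to 0.5, 1 and 2 μM for 48 h; untreated cells as negative control. Fixed in methanol/acetic acid (3:1), then stained with 2.25 μg/mL Hoechst 33258 for 10 min at rt in the dark. Apoptotic-body nuclei counted over at least five fields (20× objective) and reported as percentage of cells.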

A204 [6] = assay: Induction of apoptosis in human A204 cells at 1 to 2 uM after 48 hrs by Hoechst 33258 staining-based fluorescence microscopic analysis; assay type: functional, cell-based; summary of the method: as §4
MG-63 [7] = assay: Induction of apoptosis in human MG63 cells at 0.5 to 2 uM after 48 hrs by Alexa Fluor 488 Annexin V/propidium iodide staining-based flow cytometric analysis; assay type: functional, cell-based
Histone deacetylase 1 = Histone deacetylase 1 (Homo sapiens, UniProt Q13547); assay: Inhibition of recombinant HDAC1 (unknown origin) by homogeneous fluorescence release assay
Sequence of Histone deacetylase 1 (Q13547 whole entry): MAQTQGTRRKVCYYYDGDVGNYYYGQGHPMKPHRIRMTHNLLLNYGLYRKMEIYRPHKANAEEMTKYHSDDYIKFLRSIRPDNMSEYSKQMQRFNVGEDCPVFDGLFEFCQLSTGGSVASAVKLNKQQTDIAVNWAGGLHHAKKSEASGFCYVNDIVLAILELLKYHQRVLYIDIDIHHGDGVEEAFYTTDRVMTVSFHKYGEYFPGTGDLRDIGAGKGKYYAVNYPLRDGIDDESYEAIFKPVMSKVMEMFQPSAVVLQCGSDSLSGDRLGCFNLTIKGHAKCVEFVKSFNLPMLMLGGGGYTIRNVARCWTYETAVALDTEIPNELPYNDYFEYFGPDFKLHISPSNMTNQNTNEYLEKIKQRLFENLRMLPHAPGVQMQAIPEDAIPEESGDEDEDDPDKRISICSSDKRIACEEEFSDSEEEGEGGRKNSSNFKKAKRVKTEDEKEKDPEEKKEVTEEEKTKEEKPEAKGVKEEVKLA

Histone deacetylase 3 = Histone deacetylase 3 (Homo sapiens, UniProt O15379); assay: Inhibition of recombinant HDAC3 (unknown origin) by homogeneous fluorescence release assay
Sequence of Histone deacetylase 3 (O15379 whole entry): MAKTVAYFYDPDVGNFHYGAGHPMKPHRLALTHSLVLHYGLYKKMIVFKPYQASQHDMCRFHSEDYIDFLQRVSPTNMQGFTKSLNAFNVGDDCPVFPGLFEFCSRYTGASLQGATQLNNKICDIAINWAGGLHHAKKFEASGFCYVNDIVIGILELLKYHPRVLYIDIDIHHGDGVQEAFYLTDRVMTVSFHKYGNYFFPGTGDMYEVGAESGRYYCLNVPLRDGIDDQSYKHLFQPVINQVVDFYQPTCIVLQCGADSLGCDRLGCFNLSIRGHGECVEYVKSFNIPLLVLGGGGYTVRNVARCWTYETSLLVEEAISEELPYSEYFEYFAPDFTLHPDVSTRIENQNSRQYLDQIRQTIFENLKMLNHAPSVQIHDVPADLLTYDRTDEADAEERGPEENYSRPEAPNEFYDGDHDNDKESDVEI

Histone deacetylase 8 = biological target: T2, Histone deacetylase 8 (Homo sapiens, UniProt Q9BY41); assay: Inhibition of recombinant HDAC8 (unknown origin) by homogeneous fluorescence release assay
T2 sequence (Q9BY41 whole entry): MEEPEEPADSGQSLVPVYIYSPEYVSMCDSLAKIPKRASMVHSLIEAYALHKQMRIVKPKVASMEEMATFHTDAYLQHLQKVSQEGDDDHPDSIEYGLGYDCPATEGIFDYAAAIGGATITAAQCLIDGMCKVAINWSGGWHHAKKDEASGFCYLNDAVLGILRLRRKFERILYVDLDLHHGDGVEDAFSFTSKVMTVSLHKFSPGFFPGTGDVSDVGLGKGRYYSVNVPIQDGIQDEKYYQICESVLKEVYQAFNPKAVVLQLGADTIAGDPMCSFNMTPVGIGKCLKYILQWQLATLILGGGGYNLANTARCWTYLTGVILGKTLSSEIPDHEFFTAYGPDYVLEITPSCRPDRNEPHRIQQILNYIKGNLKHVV

Histone deacetylase 11 = biological target: T3, Histone deacetylase 11 (Homo sapiens, UniProt Q96DB2); assay: Inhibition of recombinant HDAC11 (unknown origin) by homogeneous fluorescence release assay
T3 sequence (Q96DB2 whole entry): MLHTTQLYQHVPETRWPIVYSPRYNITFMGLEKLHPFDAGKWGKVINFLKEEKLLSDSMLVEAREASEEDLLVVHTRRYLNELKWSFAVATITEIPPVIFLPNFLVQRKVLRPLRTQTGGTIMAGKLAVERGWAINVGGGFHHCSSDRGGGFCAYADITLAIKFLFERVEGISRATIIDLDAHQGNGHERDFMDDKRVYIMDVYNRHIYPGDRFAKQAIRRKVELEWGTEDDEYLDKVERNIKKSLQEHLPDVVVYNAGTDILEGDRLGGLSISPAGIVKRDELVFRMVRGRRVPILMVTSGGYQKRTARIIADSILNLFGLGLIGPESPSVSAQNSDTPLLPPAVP

**Q.** What does the source list for `O=C(CCCCSc1nc(-c2ccc(-c3ccccc3)cc2)cc(=O)[nH]1)NO`?
**A.** IC50 (Histone deacetylase 7): > 50 µM; IC50 (Histone deacetylase 9): > 50 µM; Activity (HOS): Dose-dependent effect; Activity (MG-63 [1]): Dose-dependent effect; Activity (SK-ES1): Dose-dependent effect; Activity (MG-63 [2]): Dose-dependent effect; Activity (RD [3]): Dose-dependent effect; Activity (A204 [4]): Dose-dependent effect; Activity (RD [5]): Active; Activity (A204 [6]): Active; Activity (MG-63 [7]): Active

**Q.** Which IC50 (Histone deacetylase 1) does the source give for `O=C(/C=C/c1ccc(NC(=O)C(Cc2ccccc2)c2ccccc2)cn1)NO` (stereo unspecified) here?
**A.** Its IC50 is 1.42 µM.

**Q.** And the IC50 (Histone deacetylase 3)?
**A.** The IC50 was 0.08 µM.

**Q.** And the IC50 (Histone deacetylase 7)?
**A.** The IC50 was 8.77 µM.

**Q.** What about the IC50 (Histone deacetylase 8) of the same compound?
**A.** Its IC50 is 0.61 µM.

**Q.** What about the IC50 (Histone deacetylase 9) of the same compound?
**A.** The IC50 was 10.6 µM.

**Q.** And the IC50 (Histone deacetylase 11)?
**A.** The IC50 was 10.2 µM.

**Q.** What about the Activity (HOS) of the same compound?
**A.** Its Activity is “Dose-dependent effect”.

**Q.** And the Activity (MG-63 [1])?
**A.** The Activity was “Dose-dependent effect”.

**Q.** What about the Activity (SK-ES1) of the same compound?
**A.** Its Activity is “Dose-dependent effect”.

**Q.** What about the Activity (MG-63 [2]) of the same compound?
**A.** Its Activity is “Dose-dependent effect”.

**Q.** And the Activity (RD [3])?
**A.** Its Activity is “Dose-dependent effect”.

**Q.** What about the Activity (A204 [4]) of the same compound?
**A.** Its Activity is “Dose-dependent effect”.

**Q.** What about the Activity (RD [5]) of the same compound?
**A.** Its Activity is “Active”.

**Q.** And the Activity (A204 [6])?
**A.** The Activity was “inactive”.

**Q.** What about the Activity (MG-63 [7]) of the same compound?
**A.** Its Activity is “Active”.
